Calls of active or inactive are those of the source. The calls are words filed in the database; no cut-off is given here.
Experiments:
[1] = AUC (0 to infinity) in Sprague-Dawley rat at 0.8 mg/kg, po; assay type: ADME, organism-based; set-up: dose 0.8 mg/kg, route oral, time infinity; conditions: plasma
Method in brief: (§1)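 Female Sprague–Dawley rats received a single dose by the iv or oral route. AUC from 0 to infinity was reported alongside terminal half-life, Vss, clearance and absolute oral bioavailability.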

[2] = Oral bioavailability in Sprague-Dawley rat at 0.8 mg/kg; assay type: ADME, organism-based; conditions: in vivo
Method in brief: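 Female Sprague-Dawley rats given a single iv dose (0.2 mg/kg) and a single oral dose (0.8 mg/kg). Plasma AUC0-∞ was determined, and absolute oral bioavailability F (%) was derived by comparing oral with iv exposure.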

[3] = AUC (0 to infinity) in CD1 mouse at 4 mg/kg, iv; assay type: ADME, organism-based; set-up: time infinity, dose 4 mg/kg, route intravenous; conditions: plasma
Method in brief: (§2)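 CD-1 mice received a single dose by the iv or oral route. AUC from 0 to infinity was reported with terminal half-life, Vss, clearance and absolute oral bioavailability.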

[4] = Volume of distribution at steady state in CD1 mouse at 4 mg/kg, iv; assay type: ADME, organism-based; set-up: dose 4 mg/kg, route intravenous; conditions: in vivo, read-out: Vdss
Method in brief: (§3)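 Single-dose pharmacokinetics after iv or oral administration in female Sprague–Dawley rats and in CD-1 mice; plasma exposure (AUC0–∞) used to derive steady-state volume of distribution, clearance, terminal half-life and absolute oral bioavailability.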

[5] = Half life in CD1 mouse at 10 mg/kg, po; assay type: ADME, organism-based; set-up: dose 10 mg/kg, route oral; conditions: in vivo
Method in brief: (§4)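 Female Sprague–Dawley rats and CD-1 mice each received a single iv or oral (po) dose. Terminal half-life and systemic clearance were estimated from plasma exposure over time, alongside AUC0→∞, Vss and absolute oral bioavailability.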

Caspase-8 (Homo sapiens) = Caspase-8 (Homo sapiens) (UniProt Q14790); assay: Inhibition of human caspase 8 at 10 uM
[6] = biological target: Dipeptidyl peptidase 4 (Homo sapiens) (UniProt P27487); assay: Inhibition of human DPP4 at 10 uM
[7] = biological target: Neprilysin (Homo sapiens) (UniProt P08473); assay: Inhibition of human NEP at 10 uM
[8] = Inhibition of bacterial prolyl oligopeptidase at 10 uM
[9] = biological target: Plasminogen (Homo sapiens) (UniProt P00747); assay: Inhibition of human plasmin at 10 uM
Homo sapiens = species on record: Homo sapiens; assay: Inhibition of human chymotrypsin at 10 uM
[10] = Inhibition of bovine alpha chymotrypsin; set-up: species or system Bos taurus
[11] = Inhibition of chymotrypsin-like activity of human 20S proteasome in Molt4 cells; assay type: cell-based; conditions: molt-4
Method in brief: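 Intact human leukemia Molt-4 cells were given the cell-permeable fluorogenic chymotrypsin-like substrate MeOSuc-FLF-AFC, so the read-out also reflects inhibitor cell permeability. Potency is reported as EC50.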

[12] = Half life in Sprague-Dawley rat at 0.2 mg/kg, iv; assay type: ADME, organism-based; set-up: dose 0.2 mg/kg, route intravenous; conditions: in vivo; method in brief: as §4
[13] = AUC (0 to infinity) in Sprague-Dawley rat at 0.2 mg/kg, iv; assay type: ADME, organism-based; set-up: dose 0.2 mg/kg, route intravenous, time infinity; conditions: plasma; method in brief: as §1
[14] = Volume of distribution at steady state in Sprague-Dawley rat at 0.2 mg/kg, iv; assay type: ADME, organism-based; set-up: dose 0.2 mg/kg, route intravenous; conditions: in vivo, read-out: Vdss; method in brief: as §3
[15] = Clearance in Sprague-Dawley rat at 0.2 mg/kg, iv; assay type: ADME, organism-based; set-up: dose 0.2 mg/kg, route intravenous; conditions: in vivo; method in brief: as §4
[16] = AUC (0 to infinity) in CD1 mouse at 10 mg/kg, po; assay type: ADME, organism-based; set-up: time infinity, dose 10 mg/kg, route oral; conditions: plasma; method in brief: as §2
[17] = Oral bioavailability in CD1 mouse at 10 mg/kg; assay type: ADME, organism-based; conditions: in vivo
Method in brief: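 CD-1 mice given a single iv dose (4 mg/kg) and a single oral (po) dose (10 mg/kg). Plasma AUC0-∞ was measured, and absolute oral bioavailability F (%) was calculated from the oral versus iv exposure.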

Mus musculus = assay: Inhibition of 20S proteasome beta5beta1 subunit binding in human RPMI 8226 cells xenografted mouse; assay type: functional, organism-based
Cytochrome P450 1A2 = Cytochrome P450 1A2 (Homo sapiens, UniProt P05177); assay: Inhibition of human recombinant CYP1A2 upto 30 uM; assay type: ADME; conditions: recombinant enzyme
Method in brief: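 Recombinant human cytochrome P-450 isoforms were tested with fluorescent P-450 substrates, at test concentrations up to 30 µM.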

Cytochrome P450 2C9 = Cytochrome P450 2C9 (Homo sapiens, UniProt P11712); assay: Inhibition of human recombinant CYP2C9 upto 30 uM; assay type: ADME; conditions: recombinant enzyme
Method in brief: (§5)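 Recombinant human P-450 isoforms (1A2, 2C9, 2C19, 2D6) with fluorescent P-450 substrates; tested at concentrations up to 30 µM to gauge inhibition.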

Cytochrome P450 2D6 = Cytochrome P450 2D6 (Homo sapiens, UniProt P10635); assay: Inhibition of human recombinant CYP2D6 upto 30 uM; assay type: ADME; conditions: recombinant enzyme; method in brief: as §5
[18] = biological target: Calpain-1 catalytic subunit (Homo sapiens) (UniProt P07384); assay: Inhibition of human calpain 1 at 10 uM
[19] = biological target: Cathepsin D (Homo sapiens) (UniProt P07339); assay: Inhibition of human cathepsin D at 10 uM
[20] = biological target: Cathepsin E (Homo sapiens) (UniProt P14091); assay: Inhibition of human cathepsin E at 10 uM
Cathepsin G = Cathepsin G (Homo sapiens, UniProt P08311); assay: Inhibition of human cathepsin G
[21] = biological target: Pro-cathepsin H (Homo sapiens) (UniProt P09668); assay: Inhibition of human cathepsin H at 10 uM
[22] = biological target: Cathepsin Z (Homo sapiens) (UniProt Q9UBR2); assay: Inhibition of human cathepsin Z at 10 uM
Chymase (Homo sapiens) = Chymase (Homo sapiens) (UniProt P23946); assay: Inhibition of human chymase at 10 uM
[23] = Inhibition of human chymotrypsin
Method in brief: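 Cross-reactivity was tested against human pancreas α-chymotrypsin using a fluorogenic specific substrate. Results are expressed as IC50.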

[24] = biological target: Coagulation factor VII (Homo sapiens) (UniProt P08709); assay: Inhibition of human factor 7a at 10 uM
[25] = biological target: Plasma kallikrein (Homo sapiens) (UniProt P03952); assay: Inhibition of human plasma kallikrein at 10 uM
[26] = biological target: Interstitial collagenase (Homo sapiens) (UniProt P03956); assay: Inhibition of human MMP1 at 10 uM
[27] = biological target: Matrilysin (Homo sapiens) (UniProt P09237); assay: Inhibition of human MMP7 at 10 uM
[28] = biological target: Neutrophil collagenase (Homo sapiens) (UniProt P22894); assay: Inhibition of human MMP8 at 10 uM
Caspase-2 (Homo sapiens) = Caspase-2 (Homo sapiens) (UniProt P42575); assay: Inhibition of human caspase 2 at 10 uM
[29] = biological target: Prothrombin (Homo sapiens) (UniProt P00734); assay: Inhibition of human thrombin at 10 uM
Trypsin (Homo sapiens) = Trypsin (Homo sapiens) (UniProt P07477+P07478+P35030); assay: Inhibition of human trypsin at 10 uM; assay type: protein assay
Sus scrofa = species on record: Sus scrofa; assay: Inhibition of pig pancreatic elastase 1 at 10 uM
[30] = biological target: Disintegrin and metalloproteinase domain-containing protein 17 (Homo sapiens) (UniProt P78536); assay: Inhibition of human TACE at 10 uM
[31] = Metabolic stability in mouse liver microsomes; assay type: ADME, Microsome
[32] = Metabolic stability in rat liver microsomes; assay type: ADME, Microsome
[33] = Metabolic stability in dog liver microsomes; assay type: ADME, Canis lupus familiaris, Microsome
[34] = Metabolic stability in human liver microsomes; assay type: ADME, Microsome
[35] = Protein binding in mouse plasma; assay type: ADME, cell-free; conditions: read-out: PPB (converted)
Neutrophil elastase = Neutrophil elastase (Homo sapiens, UniProt P08246); assay: Inhibition of human neutrophil elastase 2
Sequence of Neutrophil elastase (P08246 whole entry): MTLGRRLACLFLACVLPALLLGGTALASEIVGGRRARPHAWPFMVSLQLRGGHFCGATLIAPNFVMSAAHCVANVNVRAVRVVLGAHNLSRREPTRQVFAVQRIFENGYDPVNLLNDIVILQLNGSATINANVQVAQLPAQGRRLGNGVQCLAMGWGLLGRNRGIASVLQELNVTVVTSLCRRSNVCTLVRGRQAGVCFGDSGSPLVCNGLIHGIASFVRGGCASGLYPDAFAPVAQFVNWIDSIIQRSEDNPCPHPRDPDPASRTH

Sequence of Calpain-1 catalytic subunit (Homo sapiens) (P07384 whole entry): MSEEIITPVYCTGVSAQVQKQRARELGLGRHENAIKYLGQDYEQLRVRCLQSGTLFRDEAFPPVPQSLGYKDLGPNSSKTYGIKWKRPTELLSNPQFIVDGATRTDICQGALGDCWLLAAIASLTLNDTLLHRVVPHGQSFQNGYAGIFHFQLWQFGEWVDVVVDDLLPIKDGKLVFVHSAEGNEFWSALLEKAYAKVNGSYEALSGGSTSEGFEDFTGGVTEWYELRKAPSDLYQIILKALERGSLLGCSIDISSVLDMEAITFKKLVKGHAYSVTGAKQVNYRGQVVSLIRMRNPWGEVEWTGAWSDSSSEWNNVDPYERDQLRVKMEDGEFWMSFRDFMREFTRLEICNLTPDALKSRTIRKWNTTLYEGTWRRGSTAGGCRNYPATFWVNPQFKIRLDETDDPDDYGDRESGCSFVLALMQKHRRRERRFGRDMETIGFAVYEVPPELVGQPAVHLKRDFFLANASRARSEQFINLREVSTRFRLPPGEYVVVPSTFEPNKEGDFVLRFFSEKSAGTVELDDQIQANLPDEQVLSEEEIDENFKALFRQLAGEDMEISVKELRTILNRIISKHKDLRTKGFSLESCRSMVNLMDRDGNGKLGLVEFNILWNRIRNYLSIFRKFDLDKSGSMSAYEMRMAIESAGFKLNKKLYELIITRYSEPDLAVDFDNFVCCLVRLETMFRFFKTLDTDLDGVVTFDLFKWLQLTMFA
Sequence of Cytochrome P450 2D6 (P10635 whole entry): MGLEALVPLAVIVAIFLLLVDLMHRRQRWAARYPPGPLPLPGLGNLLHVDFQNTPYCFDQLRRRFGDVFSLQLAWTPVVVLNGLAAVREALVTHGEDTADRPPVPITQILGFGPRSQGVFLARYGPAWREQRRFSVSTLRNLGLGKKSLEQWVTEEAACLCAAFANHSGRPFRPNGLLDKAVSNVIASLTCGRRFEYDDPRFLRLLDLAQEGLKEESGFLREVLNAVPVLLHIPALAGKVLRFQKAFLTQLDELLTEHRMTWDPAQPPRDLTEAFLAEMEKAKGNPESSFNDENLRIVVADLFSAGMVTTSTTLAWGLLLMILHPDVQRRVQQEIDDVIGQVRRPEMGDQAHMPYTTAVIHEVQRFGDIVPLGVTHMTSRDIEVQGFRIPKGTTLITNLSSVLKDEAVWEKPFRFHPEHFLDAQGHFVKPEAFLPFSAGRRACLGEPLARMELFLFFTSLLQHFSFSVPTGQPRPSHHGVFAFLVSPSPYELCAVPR
Sequence of Pro-cathepsin H (Homo sapiens) (P09668 116-335 limits assumed, other chains not shown): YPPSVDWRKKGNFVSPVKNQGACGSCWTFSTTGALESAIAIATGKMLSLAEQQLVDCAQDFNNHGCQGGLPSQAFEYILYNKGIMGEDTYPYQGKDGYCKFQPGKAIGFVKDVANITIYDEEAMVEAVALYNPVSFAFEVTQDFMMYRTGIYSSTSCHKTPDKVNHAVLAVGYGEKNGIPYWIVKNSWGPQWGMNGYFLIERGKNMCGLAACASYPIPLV
Sequence of Matrilysin (Homo sapiens) (P09237 whole entry): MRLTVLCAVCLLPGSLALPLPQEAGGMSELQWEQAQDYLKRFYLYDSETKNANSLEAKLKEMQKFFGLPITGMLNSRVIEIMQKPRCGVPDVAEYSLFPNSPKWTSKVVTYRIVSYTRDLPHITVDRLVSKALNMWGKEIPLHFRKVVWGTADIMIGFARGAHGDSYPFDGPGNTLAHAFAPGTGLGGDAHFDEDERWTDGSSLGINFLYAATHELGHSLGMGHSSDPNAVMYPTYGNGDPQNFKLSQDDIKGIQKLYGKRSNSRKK
Sequence of Cathepsin G (P08311 whole entry): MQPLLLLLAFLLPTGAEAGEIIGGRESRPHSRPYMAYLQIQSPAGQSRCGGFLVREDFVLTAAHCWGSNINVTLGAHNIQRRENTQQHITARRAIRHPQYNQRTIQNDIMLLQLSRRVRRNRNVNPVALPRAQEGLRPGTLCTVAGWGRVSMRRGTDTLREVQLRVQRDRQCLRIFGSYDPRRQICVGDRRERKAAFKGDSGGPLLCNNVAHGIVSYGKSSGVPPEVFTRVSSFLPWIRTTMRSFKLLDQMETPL
Sequence of Cathepsin D (Homo sapiens) (P07339 65-162 limits assumed): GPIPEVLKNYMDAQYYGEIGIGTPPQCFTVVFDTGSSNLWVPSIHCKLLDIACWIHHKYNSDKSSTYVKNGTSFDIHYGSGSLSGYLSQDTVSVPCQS
Sequence of Cathepsin D (Homo sapiens) (P07339 169-412 limits assumed): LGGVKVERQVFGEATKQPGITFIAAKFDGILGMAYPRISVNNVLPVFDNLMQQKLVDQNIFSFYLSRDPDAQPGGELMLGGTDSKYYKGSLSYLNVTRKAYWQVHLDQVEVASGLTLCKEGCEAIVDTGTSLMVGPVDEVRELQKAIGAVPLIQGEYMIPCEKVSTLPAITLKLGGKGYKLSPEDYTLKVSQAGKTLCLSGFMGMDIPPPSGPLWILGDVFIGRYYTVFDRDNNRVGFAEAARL
Sequence of Interstitial collagenase (Homo sapiens) (P03956 whole entry): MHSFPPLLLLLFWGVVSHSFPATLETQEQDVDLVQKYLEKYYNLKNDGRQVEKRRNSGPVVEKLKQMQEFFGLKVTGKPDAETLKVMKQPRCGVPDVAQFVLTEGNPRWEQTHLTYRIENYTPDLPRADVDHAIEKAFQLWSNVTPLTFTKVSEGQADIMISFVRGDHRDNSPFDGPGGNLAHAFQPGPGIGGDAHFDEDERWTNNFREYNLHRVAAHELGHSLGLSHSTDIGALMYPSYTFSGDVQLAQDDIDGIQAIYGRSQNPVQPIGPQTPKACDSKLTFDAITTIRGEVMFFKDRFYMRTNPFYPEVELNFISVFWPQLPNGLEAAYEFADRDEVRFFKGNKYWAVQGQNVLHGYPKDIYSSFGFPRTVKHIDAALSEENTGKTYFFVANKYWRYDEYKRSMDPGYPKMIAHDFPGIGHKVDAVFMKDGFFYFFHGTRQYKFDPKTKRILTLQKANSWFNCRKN
Sequence of Cathepsin Z (Homo sapiens) (Q9UBR2 whole entry): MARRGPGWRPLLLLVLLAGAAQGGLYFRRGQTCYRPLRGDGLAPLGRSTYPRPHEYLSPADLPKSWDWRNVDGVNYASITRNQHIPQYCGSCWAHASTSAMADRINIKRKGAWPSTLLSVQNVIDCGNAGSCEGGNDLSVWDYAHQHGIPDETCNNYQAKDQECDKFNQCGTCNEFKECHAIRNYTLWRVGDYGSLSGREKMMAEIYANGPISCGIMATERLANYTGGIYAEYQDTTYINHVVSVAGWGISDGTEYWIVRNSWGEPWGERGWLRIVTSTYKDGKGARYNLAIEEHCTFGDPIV
Sequence of Coagulation factor VII (Homo sapiens) (P08709 61-212 limits assumed): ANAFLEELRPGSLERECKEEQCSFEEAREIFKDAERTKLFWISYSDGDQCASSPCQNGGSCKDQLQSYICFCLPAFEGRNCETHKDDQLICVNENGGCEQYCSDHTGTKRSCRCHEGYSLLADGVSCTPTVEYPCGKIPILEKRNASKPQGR
Sequence of Coagulation factor VII (Homo sapiens) (P08709 213-466 limits assumed): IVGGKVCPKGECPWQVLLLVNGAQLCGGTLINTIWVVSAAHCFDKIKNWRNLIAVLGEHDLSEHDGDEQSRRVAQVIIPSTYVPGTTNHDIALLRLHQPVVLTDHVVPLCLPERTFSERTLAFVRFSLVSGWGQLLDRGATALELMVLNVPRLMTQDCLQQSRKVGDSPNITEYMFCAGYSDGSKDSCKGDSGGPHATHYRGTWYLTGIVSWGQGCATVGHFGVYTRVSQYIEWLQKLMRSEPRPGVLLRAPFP
Sequence of Neutrophil collagenase (Homo sapiens) (P22894 101-467 limits assumed): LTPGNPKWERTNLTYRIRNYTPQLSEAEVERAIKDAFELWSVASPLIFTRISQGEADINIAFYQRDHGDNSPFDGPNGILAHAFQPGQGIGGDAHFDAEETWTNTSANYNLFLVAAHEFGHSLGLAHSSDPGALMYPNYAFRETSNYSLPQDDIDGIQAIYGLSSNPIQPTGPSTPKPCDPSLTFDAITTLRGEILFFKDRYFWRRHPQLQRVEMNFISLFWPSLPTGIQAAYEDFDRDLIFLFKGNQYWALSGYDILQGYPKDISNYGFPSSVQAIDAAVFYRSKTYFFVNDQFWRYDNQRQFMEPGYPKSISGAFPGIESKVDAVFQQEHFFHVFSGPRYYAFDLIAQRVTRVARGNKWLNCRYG
Sequence of Cytochrome P450 1A2 (P05177 whole entry, canonical isoform): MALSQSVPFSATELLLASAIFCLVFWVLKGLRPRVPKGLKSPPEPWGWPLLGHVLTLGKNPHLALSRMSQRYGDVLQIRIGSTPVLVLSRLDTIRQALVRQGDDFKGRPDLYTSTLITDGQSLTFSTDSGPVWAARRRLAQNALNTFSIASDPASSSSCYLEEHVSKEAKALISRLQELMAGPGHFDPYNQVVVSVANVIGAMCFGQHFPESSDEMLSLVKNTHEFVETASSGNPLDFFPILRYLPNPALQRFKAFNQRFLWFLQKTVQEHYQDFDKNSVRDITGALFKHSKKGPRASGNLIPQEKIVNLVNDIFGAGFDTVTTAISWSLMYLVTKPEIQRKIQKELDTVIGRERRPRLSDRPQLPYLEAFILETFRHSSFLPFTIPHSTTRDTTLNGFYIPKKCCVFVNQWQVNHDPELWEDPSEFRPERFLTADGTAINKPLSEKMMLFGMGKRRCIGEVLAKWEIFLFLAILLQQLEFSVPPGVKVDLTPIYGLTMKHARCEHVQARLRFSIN

- AUC(0-inf) [1]: 2200 ng·h/mL
- bioavailability [2]: 54%
- AUC(0-inf) [3]: 2910 ng·h/mL
- Vd [4]: 10.3 L/kg
- half-life [5]: 53 h
- inhibition (Caspase-8 (Homo sapiens)): -2%
- inhibition [6]: -5%
- inhibition [7]: 12%
- inhibition [8]: 13%
- inhibition [9]: -1%
- inhibition (Homo sapiens): 59%
- IC50 [10]: 1500 nM
- EC50 [11]: 13.5 nM
- half-life [12]: 71 h
- AUC(0-inf) [13]: 1030 ng·h/mL
- Vd [14]: 18.1 L/kg
- clearance [15]: 3.17 mL/min/kg
- AUC(0-inf) [16]: 2850 ng·h/mL
- bioavailability [17]: 39%
- Activity (Cytochrome P450 1A2): Not Active
- Activity (Cytochrome P450 2C9): Not Active
- Activity (Cytochrome P450 2D6): Not Active
- inhibition [18]: 0%
- inhibition [19]: 1%
- inhibition [20]: -3%
- IC50 (Cathepsin G): 2110 nM
- inhibition [21]: 6%
- inhibition [22]: 5%
- inhibition (Chymase (Homo sapiens)): 80%
- IC50 [23]: 5330 nM
- inhibition [24]: 2%
- inhibition [25]: 0%
- inhibition [26]: 1%
- inhibition [27]: -3%
- inhibition [28]: -1%
- inhibition (Caspase-2 (Homo sapiens)): 1%
- inhibition [29]: 12%
- inhibition (Trypsin (Homo sapiens)): 0%
- inhibition (Sus scrofa): -6%
- inhibition [30]: 1%
- half-life [31]: > 40 min
- half-life [32]: 15 min
- half-life [33]: > 40 min
- half-life [34]: > 40 min
- fraction unbound [35]: 0.001
- IC50 (Neutrophil elastase): 3550 nM
SMILES: CC(C)C[C@H](NC(=O)[C@@H](NC(=O)c1cccc(-c2ccccc2)n1)[C@@H](C)O)B(O)O [DELANZOMIB]
- Activity (Mus musculus): inactive

Reference: ChEMBL document CHEMBL1141651, “Discovery of a potent, selective, and orally active proteasome inhibitor for the treatment of cancer” (J Med Chem, 2008)
